Results: ChEMBL document CHEMBL3739335, “Phosphonooxymethyl Prodrug of Triptolide: Synthesis, Physicochemical Characterization, and Efficacy in Human Colon Adenocarcinoma and Ovarian Cancer Xenografts” (J Med Chem, 2015)
Activity calls are given as the source filed them. The rule behind the calls is not given here.

Tests used:
[1] = Stability of the compound in simulated gastric fluid assessed as compound remaining after 2 hrs by HPLC analysis
[2] = Chemical stability of the compound in buffer assessed as compound remaining at pH 2 after 4 hrs by HPLC analysis; type: physicochemical; conditions: read-out: Stability
[3] = Shelf life of the compound in buffer assessed as time for 10% loss of compound at 25 degC at pH 7.4; type: physicochemical
In short: (§1)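 Pseudo-first-order kobsd at each temperature was fitted to an Arrhenius plot, which was extrapolated to 25 and 4 °C. t1/2 and t90 (time for 10% loss) were calculated from the extrapolated kobsd.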

[4] = Stability of the compound in simulated gastric fluid assessed as compound remaining after 4 hrs by HPLC analysis
[5] = Chemical stability of the compound in buffer assessed as compound remaining at pH 1 after 2 hrs by HPLC analysis; type: physicochemical; conditions: read-out: Stability
HT-29 [6] = assay: Antitumor activity against human HT-29 cells xenografted in athymic nude mouse at 0.9 mg/kg, ip qd administered for 2 weeks followed by 3 times per week; type: functional, organism-based
In short: (§2)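 Female athymic nude mice, 7–9 weeks, implanted s.c. on right flank with 1.74 × 10^6 HT-29 cells (ATCC, mycoplasma/rodent-pathogen tested) in 50% Matrigel/50% McCoy's 5A; randomized at mean tumor 110 mm3, 10/group. IP dosing in USP saline, 0.2 mL, over a 28-day treatment period. Tumor volume by caliper (L × W2/2) at least twice weekly, tumor weight at necropsy, survival, body weight.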

[7] = Chemical stability of the compound in buffer assessed as compound remaining at pH 7.4 after 1 hr by HPLC analysis; type: physicochemical; conditions: read-out: Stability
HT-29 [8] = assay: Antitumor activity against human HT-29 cells xenografted in athymic nude mouse at 0.9 mg/kg, ip qd administered for 4 weeks; type: functional, organism-based
In short: as §2

[9] = Chemical stability of the compound in buffer assessed as pseudo-first-order rate constant at 40 degC at pH 7.4 by Arrhenius plot analysis; type: physicochemical
[10] = Stability of the compound in simulated intestinal fluid assessed as compound remaining at pH 7.5 after 24 hrs by HPLC analysis; type: ADME; conditions: read-out: Stability
In short: (§3)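 Drug incubated in simulated gastric fluid or simulated intestinal fluid and sampled at 0, 1, 2, 4, 8 and 24 h. Percent remaining was measured by reversed-phase C18 HPLC with photodiode-array detection, using a 20-min gradient of 10–70% acetonitrile against 10 mM sodium phosphate buffer at pH 7.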

[11] = Shelf life of the compound in buffer assessed as time for 10% loss of compound at 4 degC at pH 7.4; type: physicochemical
In short: as §1

[12] = Chemical stability of the compound in buffer assessed as compound remaining at pH 1 after 4 hrs by HPLC analysis; type: physicochemical; conditions: read-out: Stability
[13] = Stability of the compound in simulated intestinal fluid assessed as compound remaining at pH 7.5 after 2 hrs by HPLC analysis; type: ADME; conditions: read-out: Stability
In short: as §3

## CC(C)[C@]12O[C@H]1[C@@H]1O[C@]13[C@]1(O[C@H]1C[C@H]1C4=C(CC[C@@]13C)C(=O)OC4)[C@@H]2OCOP(=O)([O-])[O-].[Na+].[Na+] [MINNELIDE]
[1]
  remaining at 2 h: 85%
[2]
  remaining at 4 h: 95%
[3]
  Time: 0.14 yr
[4]
  remaining at 4 h: 71%
[5]
  remaining at 2 h: 79%
HT-29 [6]
  Activity: Active
[7]
  remaining at 1 h: 100%
HT-29 [8]
  Activity: Active
[9]
  K: 0.000494 h⁻¹
[10]
  remaining at 24 h: 99%
[11]
  Time: 1.9 yr
[12]
  remaining at 4 h: 62%
[13]
  remaining at 2 h: 100%
